Screening results: PubChem, several laboratories
This is a sample that favours compounds with a hit; in the whole collection about 2.7% have one here.
HNF4A DNA FP = change in binding of human HNF4 alpha to DNA; HNF4a-FITC DNA binding, fluorescence polarization, 1 h; 0.3% of 360,000 active; AID 1224865; P41235; activity change, % at 10 µM; in the data active = activity change above about 30%, passing the limit was not always enough
Target sequence (P41235 whole entry, looked up): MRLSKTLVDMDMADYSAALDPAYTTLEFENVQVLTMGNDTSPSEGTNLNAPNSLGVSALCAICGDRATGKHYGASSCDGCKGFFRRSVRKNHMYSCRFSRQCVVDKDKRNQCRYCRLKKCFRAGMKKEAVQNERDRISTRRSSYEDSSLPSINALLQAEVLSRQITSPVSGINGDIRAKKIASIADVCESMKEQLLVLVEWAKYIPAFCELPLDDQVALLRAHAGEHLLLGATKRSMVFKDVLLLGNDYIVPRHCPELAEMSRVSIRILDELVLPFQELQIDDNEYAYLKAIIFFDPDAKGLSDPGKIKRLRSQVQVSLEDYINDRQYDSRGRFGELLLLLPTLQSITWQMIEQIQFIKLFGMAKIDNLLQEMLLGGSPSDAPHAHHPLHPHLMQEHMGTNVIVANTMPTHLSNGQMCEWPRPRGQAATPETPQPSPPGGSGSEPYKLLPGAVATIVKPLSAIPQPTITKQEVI
PP1 inh = blocks human PP1-alpha phosphatase, a PP5 counter-screen | purified PP1alpha, OMFP fluorescence | 0.9% of 320,000 active | AID 2235 | P62136 | inhibition, % at 6.7 µM;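 active = inhibition above the mean inhibition of all tested compounds plus 3 SD, computed separately for each screening campaign, cut at about 15% in these data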
CSN inh = CSN deneddylation inhibition; Q92905; Purified CSN, SCF-Nedd8-OG deneddylation, fluorescence polarization; inhibition, % at 12.5 µM; 0.38% of 360,000 active; AID 651999;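 active = pattern-corrected inhibition above about 35%, with an unprinted fluorescence ratio check between 0.5 and 1.5, limit read from the data, passing the limit was not always enough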;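 note: 0% = enzyme with substrate and 100% = substrate without enzyme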
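Detection – fluorescence polarization · System – HEK293T-derived human Csn5 enzyme · Controls – substrate-only high control, full reaction low control · Timing – 90 min, room temperature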
Rpn11 inh = inhibitors of human proteasome Rpn11; inhibition, % at 20 µM; human 26S proteasome, Ub4-pepOG fluorescence polarization; 20S core pre-blocked with epoxomicin; AID 588493; O00487; 0.59% of 360,000 active;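 active = inhibition at 20 µM, scaled to each plate's controls, above about 33%, limit read from the data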
NadD inh = blocks S. aureus nicotinate mononucleotide adenylyltransferase. AID 602399. 0.78% of 360,000 active. inhibition, % at 20 µM. purified NadD enzyme, colorimetric absorbance read-out; in the data active = inhibition above about 26%
TPT1 inh = inhibitors of Candida albicans tRNA 2'-phosphotransferase TPT1. inhibition, % at 5 µM. 0.81% of 300,000 active. recombinant caTPT1, FP RNA substrate dephosphorylation;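 active = inhibition above the mean of all tested compounds plus 3 SD, set per screening campaign, cut at about 24% in these data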;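 note: plate controls were DMSO alone for no effect and ferristatin control at 100 nM for full effect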
Rpn11 inh conf = Rpn11 inhibition confirmation, single concentration | shares compounds with Rpn11 inh | purified human 26S proteasome, Ub4-pepOG fluorescence polarization; proteasome pretreated with epoxomicin | inhibition, % at 20 µM | 29% of 1,900 active | AID 602318
MMP-2 counter = counter-screen for RPN11 inhibitors: inhibition of human MMP-2; 4% of 1,900 active; inhibition, % at 20 µM; shares compounds with Rpn11 inh; recombinant MMP-2, FRET peptide cleavage fluorescence;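 note: human MMP-2 activated beforehand with APMA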
Thrombin FP = thrombin (bovine) inhibition counter-screen | shares compounds with Rpn11 inh | bovine thrombin cleavage of Ub4-pepOG, fluorescence polarization | inhibition, % at 20 µM | 13% of 1,900 active;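 active = mean inhibition at least 40% at 20 µM, or signal 3 deviations below plate average, so some actives read negative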;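 note: plate controls were thrombin with DMSO for no effect and buffer wells lacking thrombin for full effect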
The depositor's hits bear a star. Cut-off read from the data, not from the text of the source, unless noted: active = inhibition above about 40%; inactive = the rest.

Screening O=c1cc(O)c2c(=O)n(C3CCCCC3)c3ccccc3c2o1 returned HNF4A DNA FP -2, PP1 inh 9, CSN inh 11, Rpn11 inh 62*, NadD inh 5, TPT1 inh 20, Rpn11 inh conf 25, MMP-2 counter -30 and Thrombin FP 6.
`Cc1cccc(NC(=O)C(C)SCc2nc3sc4c(c3c(=O)[nH]2)CCCC4)n1` (centres undefined) gave HNF4A DNA FP 17, PP1 inh -2, CSN inh 9, Rpn11 inh 48*, NadD inh 4, TPT1 inh 18, Rpn11 inh conf 35, MMP-2 counter -19 and Thrombin FP 24.
Screening Cc1noc(C)c1S(=O)(=O)N1CCN(c2ccccc2Cl)CC1 returned HNF4A DNA FP 0, CSN inh 4, Rpn11 inh -4 and NadD inh 6.
For CCCn1c(=N)n(CC(=O)c2ccc([N+](=O)[O-])cc2)c2ccccc21 the results were HNF4A DNA FP -2, PP1 inh 3, CSN inh -2, Rpn11 inh 0, NadD inh 0 and TPT1 inh 5.
O=C(NCCc1ccccc1)C1CCC(CNS(=O)(=O)c2ccc(F)cc2)CC1 (centres undefined) was read as HNF4A DNA FP -5, PP1 inh -1, CSN inh -1, Rpn11 inh 0, NadD inh -4 and TPT1 inh -1.
For Cc1cccc(NC(=O)COC(=O)CN2C(=O)c3ccccc3C2=O)c1C the results were HNF4A DNA FP -2, CSN inh -5, Rpn11 inh 1 and NadD inh -3.
Cc1ccc(C2CC(c3cccs3)=NN2C(=O)CCl)cc1 (centres undefined) was read as HNF4A DNA FP 15, PP1 inh 0, CSN inh 16, Rpn11 inh 46*, NadD inh -2, TPT1 inh 3, Rpn11 inh conf 8, MMP-2 counter -8 and Thrombin FP 8.
CCn1c(C)c(C)c2cc(C(=O)NCCN3CCCCCC3)ccc21 was read as HNF4A DNA FP 17, PP1 inh 2, CSN inh 5, Rpn11 inh 16, NadD inh 23 and TPT1 inh 4.
`COc1ccc(C(=O)NC2CCCc3c2cnn3-c2cccc(C)c2C)o1` (centres undefined) gave HNF4A DNA FP 3, PP1 inh -2, CSN inh -3, Rpn11 inh 6, NadD inh -4 and TPT1 inh 1.
For O=c1c2ccccc2nc(N/N=C/c2ccc(O)cc2)n1O the results were HNF4A DNA FP -3, PP1 inh -3, CSN inh 4, Rpn11 inh -3, NadD inh 2 and TPT1 inh -5.
For CCC(Oc1ccccc1)C(=O)N(C)CC(=O)N(CC(C)C)c1c(N)n(CC(C)C)c(=O)[nH]c1=O (centres undefined) the results were HNF4A DNA FP -3, PP1 inh -3, CSN inh 1, Rpn11 inh -2, NadD inh 1 and TPT1 inh 2.
For COc1ccccc1NC(=O)CCc1nc2sc3c(c2c(=O)[nH]1)CCCC3 the results were HNF4A DNA FP 14, PP1 inh 3, CSN inh 18, Rpn11 inh 44*, NadD inh 11, TPT1 inh 21, Rpn11 inh conf 67*, MMP-2 counter -27 and Thrombin FP 27.
Screening NC(=O)NN=C1CCN2CCCc3cccc1c32 returned HNF4A DNA FP 0, CSN inh 5, Rpn11 inh 3 and NadD inh -3.
`N#Cc1ccccc1OCC(=O)Nc1c(C(=O)C2CC2)oc2ccccc12` gave HNF4A DNA FP 17, PP1 inh 1, CSN inh -1, Rpn11 inh 128*, NadD inh -4, TPT1 inh -4, Rpn11 inh conf 5, MMP-2 counter -19 and Thrombin FP -6.
